From ChEMBL document CHEMBL3739355, “Design, synthesis and evaluation of bitopic arylpiperazinephenyl-1,2,4-oxadiazoles as preferential dopamine D3 receptor ligands” (Bioorg Med Chem, 2016)
Values joined by “and” are separate entries in the source; they are usually repeats but may differ in a detail not shown here. Equal entries are not always repeated.

What was measured:
[1] = biological target: T1, D(3) dopamine receptor (Homo sapiens, UniProt P35462); assay: Displacement of [3H]-sulpiride from human dopamine D3 receptor expressed in HEK293 cells at 0.1 uM after 150 mins by liquid scintillation counting; type: cell-based
T1 sequence (P35462 whole entry): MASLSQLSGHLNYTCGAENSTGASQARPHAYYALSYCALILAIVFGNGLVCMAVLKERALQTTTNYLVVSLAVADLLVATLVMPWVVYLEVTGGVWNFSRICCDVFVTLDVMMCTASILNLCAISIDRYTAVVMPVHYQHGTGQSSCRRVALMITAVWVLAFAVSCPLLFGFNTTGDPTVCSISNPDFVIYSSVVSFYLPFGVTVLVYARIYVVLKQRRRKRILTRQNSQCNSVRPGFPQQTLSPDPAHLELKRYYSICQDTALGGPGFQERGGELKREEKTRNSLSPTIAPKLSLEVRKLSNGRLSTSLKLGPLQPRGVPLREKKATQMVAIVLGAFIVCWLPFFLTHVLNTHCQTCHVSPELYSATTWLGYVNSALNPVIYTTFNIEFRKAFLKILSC
In short: (§1)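 Transiently PEI-transfected HEK293 cells expressing human D2R or D3R, serum-free, rinsed ice-cold. Each ligand at a single concentration competed at 4 °C for 150 min with [³H]-sulpiride: 2.2 nM for D2R, 4.4 nM for D3R. Unbound label removed by three washes in ice-cold MEM/10 mM HEPES pH 7.4. Cells were lysed in 1% SDS and bound radioactivity read by liquid scintillation.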

[2] = biological target: T2, D(2) dopamine receptor (Homo sapiens, UniProt P14416); assay: Displacement of [3H]-sulpiride from human dopamine D2 receptor expressed in HEK293 cells at 0.1 uM after 150 mins by liquid scintillation counting; type: cell-based; in short: as §1
T2 sequence (P14416 whole entry): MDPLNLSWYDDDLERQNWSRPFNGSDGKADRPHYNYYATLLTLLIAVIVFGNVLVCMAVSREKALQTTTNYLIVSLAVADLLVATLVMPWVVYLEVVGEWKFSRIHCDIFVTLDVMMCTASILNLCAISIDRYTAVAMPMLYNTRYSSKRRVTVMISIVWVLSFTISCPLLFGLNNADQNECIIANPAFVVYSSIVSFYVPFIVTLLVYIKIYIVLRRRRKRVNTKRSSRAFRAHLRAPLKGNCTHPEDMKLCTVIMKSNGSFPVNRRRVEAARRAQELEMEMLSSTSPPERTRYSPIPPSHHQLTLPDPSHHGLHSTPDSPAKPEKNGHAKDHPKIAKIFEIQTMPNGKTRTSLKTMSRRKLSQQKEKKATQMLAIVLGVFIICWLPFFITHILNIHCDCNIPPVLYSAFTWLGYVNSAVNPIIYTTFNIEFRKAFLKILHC

[3] = biological target: T1, D(3) dopamine receptor; assay: Displacement of [3H]-sulpiride from human dopamine D3 receptor expressed in HEK293 cells at 1 uM after 150 mins by liquid scintillation counting; type: cell-based; in short: as §1
[4] = biological target: T2, D(2) dopamine receptor; assay: Displacement of [3H]-sulpiride from human dopamine D2 receptor expressed in HEK293 cells at 1 uM after 150 mins by liquid scintillation counting; type: cell-based; in short: as §1
[5] = biological target: T1, D(3) dopamine receptor; assay: Displacement of [3H]-sulpiride from human dopamine D3 receptor expressed in HEK293 cells after 150 mins by liquid scintillation counting; type: cell-based
[6] = biological target: T2, D(2) dopamine receptor; assay: Displacement of [3H]-sulpiride from human dopamine D2 receptor expressed in HEK293 cells after 150 mins by liquid scintillation counting; type: cell-based
In short: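 HEK293 cells grown in MEM with 10% FBS and penicillin/streptomycin, PEI-transfected with human D2R plasmid (medium changed at 4 h, grown 24 h), then seeded and cultured overnight. Rinsed with ice-cold serum-free MEM, incubated with 2.2 nM [³H]-sulpiride plus varying ligand concentrations at 4 °C for 150 min. Washed three times in ice-cold MEM/10 mM HEPES pH 7.4, lysed in 1% SDS, scintillation counted. IC50 came from nonlinear regression curve fits.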

[7] = species: Homo sapiens; assay: Selectivity ratio of Ki for human dopamine D2 receptor to Ki for human dopamine D3 receptor

An inhibition [1] of 14.2% and an inhibition [2] of 12.7% were found for `Clc1ccc(N2CCN(CCCCNc3noc(-c4ccc(Br)cc4)n3)CC2)c(Cl)c1` in this work.
An inhibition [3] of 15.1% and an inhibition [4] of -0.6% were found for `CCCN(CCCCN1CCN(c2ccc(Cl)cc2Cl)CC1)c1noc(-c2ccccc2)n1` in this work.
An inhibition [1] of 35.3% and an inhibition [2] of 19.8% were found for `FC(F)(F)c1cccc(N2CCN(CCCCNc3noc(-c4ccccc4)n3)CC2)c1` in this work.
For `Clc1cccc(-c2nc(NCCCCN3CCN(c4ccc(Cl)cc4Cl)CC3)no2)c1`, the inhibition [1] was 37% and 41.5% and the inhibition [2] was 28.3% and 40.4%.
A Ki [5] of 270 nM, a Ki [6] of 79600 nM and a Ratio Ki [7] of 297 were found for `Clc1ccc(N2CCN(CCCCNc3noc(-c4ccccc4)n3)CC2)cc1` in this work. For the same molecule, the inhibition [2] was -2.6% and 8.3%.
For `N#Cc1ccc(-c2nc(NCCCCN3CCN(c4ccc(Cl)cc4Cl)CC3)no2)cc1`, the inhibition [1] was 36.6% and 11.8% and the inhibition [2] was 8.8% and 22.8%.
An inhibition [3] of 22.1% and an inhibition [4] of 50.1% were found for `CCCN(CCCCN1CCN(c2cccc(Cl)c2Cl)CC1)c1noc(-c2ccccc2)n1` in this work.
A Ki [5] of 810 nM and a Ki [6] of 6230 nM were found for `Clc1ccc(N2CCN(CCCCNc3noc(-c4ccccc4)n3)CC2)c(Cl)c1` [listing 1 of 3 here] in this work.
An inhibition [3] of 9.7% and an inhibition [4] of 17.8% were found for `CCCN(CCCCN1CCN(c2cccc(C(F)(F)F)c2)CC1)c1noc(-c2ccccc2)n1` in this work.
An inhibition [3] of 3.2% and an inhibition [4] of 10.6% were found for `CCCN(CCCCN1CCN(c2ccccc2F)CC1)c1noc(-c2ccccc2)n1` in this work.
`Clc1ccc(N2CCN(CCCCNc3noc(-c4ccccc4)n3)CC2)c(Cl)c1` [listing 2 of 3 here] was tested, and the Ratio Ki [7] was 7.7 and 4.4.
For `Clc1ccc(N2CCN(CCCCNc3noc(-c4ccccn4)n3)CC2)c(Cl)c1`, the inhibition [1] was 9.5% and 14.8% and the inhibition [2] was 7.8% and 17.9%.
With `COc1ccccc1-c1nc(NCCCCN2CCN(c3ccc(Cl)cc3Cl)CC2)no1` the inhibition [1] was 4.2% and 7.7% and the inhibition [2] was 5.6% and 5.4%.
A Ki [5] of 290 nM and a Ki [6] of 1290 nM were found for `Clc1ccc(N2CCN(CCCCNc3noc(-c4ccccc4)n3)CC2)c(Cl)c1` [listing 3 of 3 here] in this work.
A Ki [6] of over 23900 nM was found for `O=C(NCCCCN1CCN(c2ccc(Cl)cc2Cl)CC1)c1cc2ccccc2[nH]1` in this work.
An inhibition [1] of 50.7% and an inhibition [2] of 69.8% were found for `Fc1ccccc1N1CCN(CCCCNc2noc(-c3ccccc3)n2)CC1` in this work.
For `Clc1ccc(-c2nc(NCCCCN3CCN(c4ccc(Cl)cc4Cl)CC3)no2)cc1`, the inhibition [1] was 33.8% and 16.6% and the inhibition [2] was 15.2% and 40%.
